This is an account of results in ChEMBL document CHEMBL1152327, “Cucurbitane-type triterpenoids from the stems of Cucumis melo” (J Nat Prod, 2009).

Each structure is given as a SMILES string. Active and inactive are the calls of the source. No cut-off for these calls is given here.

Experiment [1] deals with A549. Put plainly: Cytotoxicity against human A549 cells upto 10 uM after 72 hrs by SRB assay. Format: functional, cell-based. In short, it runs like this: (§1)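 A549/ATCC (human non-small-cell lung) or BEL-7402 (human hepatocellular) cells plated 24 h before treatment, then continuously exposed to a range of concentrations for 72 h. Cells fixed and stained with sulforhodamine B, bound dye solubilized in 10 mM Tris, absorbance read at 565 nm. IC50 derived.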
For orientation: The SRB assay estimates cell density from bound dye.

In experiment [2] the target is Signal transducer and activator of transcription 3 (Homo sapiens) (UniProt P40763). Put plainly: Inhibition of STAT3 upto 10 uM by Western blotting. In short, it runs like this: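 Phosphotyrosine Stat3 levels in treated cells, tested up to 10 µM. Cells washed in ice-cold PBS, lysed in SDS sample buffer, equal protein run on SDS-PAGE and transferred to PVDF. Blots blocked in 5% nonfat milk/TBST, then phospho-Stat3 and β-tubulin antibodies at 4 °C overnight, secondary 2 h room temperature, ECL detection. IC50 derived.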

The test system of experiment [3] is Bel-7402. Put plainly: Cytotoxicity against human Bel7402 cells upto 10 uM after 72 hrs by SRB assay. The class given is functional, cell-based. In short, it runs like this:
as §1

For experiment [4], the system named is Bel-7402. Put plainly: Cytotoxicity against human Bel7402 cells after 72 hrs by SRB assay. The class given is functional, cell-based. The conditions noted are these: Bel-7402, 72 h. In short, it runs like this:
as §1

Experiment [5] has as its system A549. The experiment is described as follows: Cytotoxicity against human A549 cells after 72 hrs by SRB assay. Format: functional, cell-based. The settings on record: A549, 72 h. In short, it runs like this:
as §1

Chain of Signal transducer and activator of transcription 3 (Homo sapiens) (P40763 whole entry): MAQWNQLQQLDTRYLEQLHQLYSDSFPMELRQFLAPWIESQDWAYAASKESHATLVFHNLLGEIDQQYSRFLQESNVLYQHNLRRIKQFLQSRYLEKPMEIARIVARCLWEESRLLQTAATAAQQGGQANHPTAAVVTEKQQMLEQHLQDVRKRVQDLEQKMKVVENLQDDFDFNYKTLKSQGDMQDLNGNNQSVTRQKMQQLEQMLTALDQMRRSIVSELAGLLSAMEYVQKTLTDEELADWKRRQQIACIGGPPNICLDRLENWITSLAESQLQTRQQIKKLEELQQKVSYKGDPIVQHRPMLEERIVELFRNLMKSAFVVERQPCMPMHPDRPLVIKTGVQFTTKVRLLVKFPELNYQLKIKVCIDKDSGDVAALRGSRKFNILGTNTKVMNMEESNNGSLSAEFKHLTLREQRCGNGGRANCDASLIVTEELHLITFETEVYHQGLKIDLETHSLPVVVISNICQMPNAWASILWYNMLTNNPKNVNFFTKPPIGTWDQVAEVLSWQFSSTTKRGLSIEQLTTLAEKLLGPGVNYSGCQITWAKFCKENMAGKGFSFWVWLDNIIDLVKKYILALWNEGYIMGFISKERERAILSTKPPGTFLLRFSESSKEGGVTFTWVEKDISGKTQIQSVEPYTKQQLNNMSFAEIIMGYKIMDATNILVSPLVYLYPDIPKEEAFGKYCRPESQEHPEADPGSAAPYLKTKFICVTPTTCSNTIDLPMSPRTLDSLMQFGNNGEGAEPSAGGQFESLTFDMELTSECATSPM

For `CC(C)=CCC[C@@H](C)[C@H]1CC[C@@]2(C)[C@@H]3CC=C4[C@H](CCCC4(C)C)[C@H]3C(=O)C[C@]12C`, the outcome with A549 [1] and in the experiment on Bel-7402 [3] was inactive. Moreover, in experiment [2], the inhibition entry was “inactive”.
As for `CC(=O)OC(C)(C)/C=C/C(=O)[C@](C)(O)[C@H]1[C@H](O)C[C@@]2(C)[C@@H]3CC=C4[C@@H](C[C@H](O[C@@H]5O[C@H](CO)[C@@H](O)[C@H](O)[C@H]5O)C(=O)C4(C)C)[C@]3(CO)C(=O)C[C@]12C`, the result with A549 [1] and in the experiment with Bel-7402 [3] was inactive. Further, the inhibition result in experiment [2] is “inactive”.
Take `CC1(C)C(=O)[C@@H](O)C[C@@H]2C1=CC[C@@H]1[C@@]2(C)C(=O)C[C@]2(C)[C@@H]([C@@](C)(O)C(=O)CC(O)C(C)(C)O)[C@H](O)C[C@@]12C` (some centres not stated): the result in the experiment with A549 [1] and in the experiment on Bel-7402 [3] was inactive. Also, the inhibition entry in experiment [2] is “inactive”.
Consider `CC(=O)OC(C)(C)CCC(=O)[C@](C)(O)[C@H]1[C@H](O)C[C@@]2(C)[C@@H]3CC=C4[C@@H](CC(=O)[C@H](O)C4(C)C)[C@]3(C)C(=O)C[C@]12C`, for which the outcome with A549 [1] and with Bel-7402 [3] was inactive. The inhibition entry in experiment [2] was “inactive”.
For orientation: IC50 means the midpoint of a concentration-inhibition curve. A higher IC50 goes with weaker potency in that assay. `CC(=O)OC(C)(C)/C=C/C(=O)[C@](C)(O)[C@H]1[C@H](O)C[C@@]2(C)[C@@H]3CC=C4[C@@H](C[C@H](O)C(=O)C4(C)C)[C@]3(CO)C(=O)C[C@]12C` [CUCURBITACIN A]: the IC50 in the experiment with Bel-7402 [4] came out at 0.3 µM; with A549 [5], 0.4 µM. The inhibition result in experiment [2] is “inactive”.
In the case of `CC(=O)OC(C)(C)CCC(=O)[C@](C)(O)[C@H]1[C@H](O)C[C@@]2(C)[C@@H]3[C@@H](O)C=C4[C@@H](C[C@H](O)C(=O)C4(C)C)[C@]3(C)C(=O)C[C@]12C`, the outcome in the experiment with A549 [1] and with Bel-7402 [3] was inactive. Also, the inhibition result in experiment [2] was “inactive”.
Regarding `CC1(C)C(=O)[C@@H](O)C[C@@H]2C1=CC[C@@H]1[C@@]2(C)C(=O)C[C@]2(C)[C@@H]([C@@](C)(O)C(=O)C[C@H](O)C(C)(C)O)[C@H](O)C[C@@]12C`, the outcome in the experiment with A549 [1] and with Bel-7402 [3] was inactive. The inhibition entry in experiment [2] is “inactive”.
On to `CC(C)(O)/C=C/C(=O)[C@](C)(O)[C@H]1[C@H](O)C[C@@]2(C)[C@@H]3CC=C4[C@@H](C[C@H](O)C(=O)C4(C)C)[C@]3(CO)C(=O)C[C@]12C`, for which the result in the experiment with A549 [1] and in the experiment on Bel-7402 [3] was inactive. For the same compound, the inhibition result in experiment [2] was “inactive”.
Consider `CC(C)(O)CCC(=O)[C@](C)(O)[C@H]1[C@H](O)C[C@@]2(C)[C@@H]3CC=C4[C@@H](C[C@H](O)C(=O)C4(C)C)[C@]3(C)C(=O)C[C@]12C`, for which the outcome in the experiment on A549 [1] and with Bel-7402 [3] was inactive. Besides, the inhibition result in experiment [2] is “inactive”.
For the compound `CC(C)(O)/C=C/C(=O)[C@](C)(O)[C@H]1[C@H](O)C[C@@]2(C)[C@@H]3CC=C4[C@@H](C[C@H](O[C@@H]5O[C@H](CO)[C@@H](O)[C@H](O)[C@H]5O)C(=O)C4(C)C)[C@]3(C)C(=O)C[C@]12C`, the outcome with A549 [1] and with Bel-7402 [3] was inactive. In experiment [2], the inhibition result is “inactive”.
As for `C/C(=C\[C@@H]1C[C@](C)(O)[C@H]2[C@@H](C[C@@]3(C)[C@@H]4[C@@H](O)C=C5[C@@H](C[C@H](O)[C@H](O)C5(C)C)[C@]4(C)C(=O)C[C@]23C)O1)CO`, the outcome in the experiment with A549 [1] and with Bel-7402 [3] was inactive. The inhibition result in experiment [2] is “inactive”.
As for `CC(=O)OC(C)(C)/C=C/C(=O)[C@](C)(O)[C@H]1[C@H](O)C[C@@]2(C)[C@@H]3CC=C4[C@H](C[C@H](O)C(=O)C4(C)C)[C@]3(C)C(=O)C[C@]12C` [CUCURBITACIN B], the IC50 in the experiment with Bel-7402 [4] worked out at 0.008 µM; in the experiment on A549 [5], 0.01 µM.
Consider `CC(=O)[C@H]1[C@H](O)C[C@@]2(C)[C@@H]3CC=C4[C@@H](C[C@H](O[C@@H]5O[C@H](CO)[C@@H](O)[C@H](O)[C@H]5O)C(=O)C4(C)C)[C@]3(C)C(=O)C[C@]12C`, for which the result in the experiment on A549 [1] and with Bel-7402 [3] was inactive. Also, the inhibition entry in experiment [2] was “inactive”.
As to `CC(=O)OC(C)(C)/C=C/C(=O)[C@](C)(O)[C@H]1[C@H](O)C[C@@]2(C)[C@@H]3CC=C4[C@@H](C[C@H](O[C@@H]5O[C@H](CO)[C@@H](O)[C@H](O)[C@H]5O)C(=O)C4(C)C)[C@]3(C)C(=O)C[C@]12C`, the result in the experiment with A549 [1] and in the experiment on Bel-7402 [3] was inactive. In experiment [2], the inhibition result was “inactive”.
With `C/C(=C\C(O)C[C@](C)(O)[C@H]1[C@H](O)C[C@@]2(C)[C@@H]3CC=C4[C@@H](C[C@H](O)C(=O)C4(C)C)[C@]3(C)C(=O)C[C@]12C)CO` (some centres not stated), the result in the experiment with A549 [1] and with Bel-7402 [3] was inactive. The inhibition entry in experiment [2] is “inactive”.
As to `CC(C)(O)CCC(=O)[C@](C)(O)[C@H]1[C@H](O)C[C@@]2(C)[C@@H]3CC=C4[C@@H](CC(=O)[C@H](O)C4(C)C)[C@]3(C)C(=O)C[C@]12C`, the outcome with A549 [1] and in the experiment with Bel-7402 [3] was inactive. In addition, the inhibition result in experiment [2] was “inactive”.
With `CC(=O)OC(C)(C)/C=C/C(=O)[C@](C)(O)[C@H]1[C@H](O)C[C@@]2(C)[C@@H]3[C@@H](O)C=C4[C@@H](C[C@H](O)C(=O)C4(C)C)[C@]3(C)C(=O)C[C@]12C` [7BETA-HYDROXYCUCURBITACIN B], the values for the IC50 in the experiment on Bel-7402 [4] and in the experiment with A549 [5] were 7.59 µM and 3.21 µM, respectively. The inhibition result in experiment [2] is “inactive”.
As for `CC(=O)[C@H]1[C@H](O)C[C@@]2(C)[C@@H]3CC=C4[C@@H](C[C@H](O)C(=O)C4(C)C)[C@]3(C)C(=O)C[C@]12C`, the result with A549 [1] and with Bel-7402 [3] was inactive. Also, the inhibition entry in experiment [2] was “inactive”.
In the case of `CC(C)(O)CCC(=O)[C@](C)(O)[C@H]1[C@H](O)C[C@@]2(C)[C@@H]3CC=C4[C@@H](C[C@H](O)C(=O)C4(C)C)[C@]3(CO)C(=O)C[C@]12C`, the result in the experiment with A549 [1] and with Bel-7402 [3] was inactive. For the same compound, the inhibition result in experiment [2] is “inactive”.
Take `C/C(=C\[C@@H]1C[C@](C)(O)[C@H]2[C@@H](C[C@@]3(C)[C@@H]4[C@@H](O)C=C5[C@@H](C[C@H](O[C@@H]6O[C@H](CO)[C@@H](O)[C@H](O)[C@H]6O)[C@H](O)C5(C)C)[C@]4(C)C(=O)C[C@]23C)O1)CO`: the outcome in the experiment on A549 [1] and in the experiment on Bel-7402 [3] was inactive. For the same compound, in experiment [2], the inhibition entry was “inactive”.
Turning to `CC(=O)OC(C)(C)CCC(=O)[C@](C)(O)[C@H]1[C@H](O)C[C@@]2(C)[C@@H]3CC=C4[C@@H](C[C@H](O)C(=O)C4(C)C)[C@]3(C)C(=O)C[C@]12C`, the result with A549 [1] and with Bel-7402 [3] was inactive. The inhibition entry in experiment [2] was “inactive”.
